Active and inactive are the calls of the source. The calls are words filed in the database; no cut-off is given here.
Key:
[1] = biological target: T1, Protein cereblon/3-hydroxy-3-methylglutaryl-coenzyme A reductase (Cricetulus griseus) (UniProt P00347+G3H338); assay: Protac activity at CRBN/HMGCR in Insig-1/Insig-2 deficient Chinese hamster SRD15 cells assessed as HMGCR level at 1 uM after 16 hrs in presence of 0.3 uM atorvastatin by immunoblotting analysis (reference value: 1)
Target sequence in this assay (G3H338 1-445 partner): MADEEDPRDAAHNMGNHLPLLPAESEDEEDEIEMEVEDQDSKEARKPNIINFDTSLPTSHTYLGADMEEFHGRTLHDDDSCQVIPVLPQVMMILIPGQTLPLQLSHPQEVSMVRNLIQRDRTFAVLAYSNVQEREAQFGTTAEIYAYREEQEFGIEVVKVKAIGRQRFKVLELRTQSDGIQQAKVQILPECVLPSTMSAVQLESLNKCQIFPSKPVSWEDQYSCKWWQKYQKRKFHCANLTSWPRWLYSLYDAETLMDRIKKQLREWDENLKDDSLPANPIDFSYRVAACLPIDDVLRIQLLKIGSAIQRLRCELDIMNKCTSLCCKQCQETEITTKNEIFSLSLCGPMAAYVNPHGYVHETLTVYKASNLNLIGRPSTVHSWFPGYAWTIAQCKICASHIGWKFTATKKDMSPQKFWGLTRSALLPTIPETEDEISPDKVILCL
Target sequence in this assay (P00347 whole entry): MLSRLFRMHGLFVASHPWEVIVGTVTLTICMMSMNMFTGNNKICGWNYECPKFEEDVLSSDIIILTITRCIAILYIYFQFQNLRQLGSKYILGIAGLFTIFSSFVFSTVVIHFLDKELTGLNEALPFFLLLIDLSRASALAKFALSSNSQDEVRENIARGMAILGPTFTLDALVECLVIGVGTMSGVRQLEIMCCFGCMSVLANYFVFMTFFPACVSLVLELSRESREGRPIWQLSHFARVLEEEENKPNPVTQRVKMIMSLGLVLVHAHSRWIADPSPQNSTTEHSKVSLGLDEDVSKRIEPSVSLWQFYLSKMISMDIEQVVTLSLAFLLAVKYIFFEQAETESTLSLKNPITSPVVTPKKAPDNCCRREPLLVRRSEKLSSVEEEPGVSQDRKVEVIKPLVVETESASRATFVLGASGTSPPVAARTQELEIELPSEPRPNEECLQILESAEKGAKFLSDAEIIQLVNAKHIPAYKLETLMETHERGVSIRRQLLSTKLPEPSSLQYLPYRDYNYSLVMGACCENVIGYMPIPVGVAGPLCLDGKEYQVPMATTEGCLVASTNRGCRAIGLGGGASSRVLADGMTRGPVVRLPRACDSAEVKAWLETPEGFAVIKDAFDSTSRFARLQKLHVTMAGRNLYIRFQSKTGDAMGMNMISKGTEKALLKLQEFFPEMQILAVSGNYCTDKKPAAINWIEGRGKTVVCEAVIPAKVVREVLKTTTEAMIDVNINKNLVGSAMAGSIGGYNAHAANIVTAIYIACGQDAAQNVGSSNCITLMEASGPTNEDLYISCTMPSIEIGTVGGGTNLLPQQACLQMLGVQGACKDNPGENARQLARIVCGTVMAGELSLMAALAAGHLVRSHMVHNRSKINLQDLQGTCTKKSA

[2] = biological target: Protein cereblon/3-hydroxy-3-methylglutaryl-coenzyme A reductase (Homo sapiens) (UniProt P04035+Q96SW2); assay: Protac activity at human Flag-tagged CRBN/Myc-tagged HMGCR expressed in HEK293T cells assessed as induction of HMGCR immunoprecipitation at 1 uM preincubated for 16 hrs followed by MG132 addition addition and measured after 5 hrs in presence of MG132 by Western blot analysis; format: cell-based; conditions: HEK-293T
Sequence of Protein cereblon/3-hydroxy-3-methylglutaryl-coenzyme A reductase (Homo sapiens) (P04035 whole entry, looked up, the tested form may be a part): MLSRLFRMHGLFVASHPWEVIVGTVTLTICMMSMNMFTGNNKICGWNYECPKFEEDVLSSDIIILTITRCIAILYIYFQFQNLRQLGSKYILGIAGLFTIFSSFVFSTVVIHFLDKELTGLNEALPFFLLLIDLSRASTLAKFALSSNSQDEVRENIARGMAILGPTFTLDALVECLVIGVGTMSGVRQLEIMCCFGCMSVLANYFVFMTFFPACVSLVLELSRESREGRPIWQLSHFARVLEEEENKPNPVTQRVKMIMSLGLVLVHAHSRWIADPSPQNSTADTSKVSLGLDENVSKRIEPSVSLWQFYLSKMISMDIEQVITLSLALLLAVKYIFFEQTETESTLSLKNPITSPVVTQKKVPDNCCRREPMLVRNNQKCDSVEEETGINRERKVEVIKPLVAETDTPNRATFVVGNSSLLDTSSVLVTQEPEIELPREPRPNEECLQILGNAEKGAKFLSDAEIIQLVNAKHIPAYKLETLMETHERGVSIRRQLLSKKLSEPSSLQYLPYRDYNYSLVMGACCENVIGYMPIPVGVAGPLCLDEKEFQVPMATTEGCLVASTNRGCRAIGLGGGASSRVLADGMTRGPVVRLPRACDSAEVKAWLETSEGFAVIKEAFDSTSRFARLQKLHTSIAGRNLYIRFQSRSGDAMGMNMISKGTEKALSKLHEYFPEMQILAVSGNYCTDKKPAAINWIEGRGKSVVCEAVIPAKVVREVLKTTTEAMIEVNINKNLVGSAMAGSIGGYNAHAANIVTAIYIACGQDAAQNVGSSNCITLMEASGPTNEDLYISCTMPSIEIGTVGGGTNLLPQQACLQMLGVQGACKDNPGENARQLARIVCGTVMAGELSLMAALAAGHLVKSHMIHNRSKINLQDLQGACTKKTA
Sequence of Protein cereblon/3-hydroxy-3-methylglutaryl-coenzyme A reductase (Homo sapiens) (Q96SW2 whole entry, looked up, the tested form may be a part): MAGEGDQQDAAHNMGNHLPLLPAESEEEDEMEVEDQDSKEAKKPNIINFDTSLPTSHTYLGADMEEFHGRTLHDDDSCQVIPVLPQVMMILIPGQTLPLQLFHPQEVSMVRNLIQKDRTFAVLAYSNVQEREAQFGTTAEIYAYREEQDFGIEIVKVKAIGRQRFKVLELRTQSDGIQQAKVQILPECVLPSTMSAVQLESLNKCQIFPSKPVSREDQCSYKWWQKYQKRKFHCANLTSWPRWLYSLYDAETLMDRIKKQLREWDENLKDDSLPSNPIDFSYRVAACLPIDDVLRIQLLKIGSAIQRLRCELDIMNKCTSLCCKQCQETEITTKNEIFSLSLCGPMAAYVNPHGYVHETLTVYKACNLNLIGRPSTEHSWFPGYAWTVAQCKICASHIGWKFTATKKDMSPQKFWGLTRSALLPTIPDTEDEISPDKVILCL

[3] = biological target: T2, Thioredoxin domain-containing protein 11 (Homo sapiens) (UniProt Q6PKC3); assay: Activation of TXNDC11 (unknown origin)
T2 sequence (whole entry): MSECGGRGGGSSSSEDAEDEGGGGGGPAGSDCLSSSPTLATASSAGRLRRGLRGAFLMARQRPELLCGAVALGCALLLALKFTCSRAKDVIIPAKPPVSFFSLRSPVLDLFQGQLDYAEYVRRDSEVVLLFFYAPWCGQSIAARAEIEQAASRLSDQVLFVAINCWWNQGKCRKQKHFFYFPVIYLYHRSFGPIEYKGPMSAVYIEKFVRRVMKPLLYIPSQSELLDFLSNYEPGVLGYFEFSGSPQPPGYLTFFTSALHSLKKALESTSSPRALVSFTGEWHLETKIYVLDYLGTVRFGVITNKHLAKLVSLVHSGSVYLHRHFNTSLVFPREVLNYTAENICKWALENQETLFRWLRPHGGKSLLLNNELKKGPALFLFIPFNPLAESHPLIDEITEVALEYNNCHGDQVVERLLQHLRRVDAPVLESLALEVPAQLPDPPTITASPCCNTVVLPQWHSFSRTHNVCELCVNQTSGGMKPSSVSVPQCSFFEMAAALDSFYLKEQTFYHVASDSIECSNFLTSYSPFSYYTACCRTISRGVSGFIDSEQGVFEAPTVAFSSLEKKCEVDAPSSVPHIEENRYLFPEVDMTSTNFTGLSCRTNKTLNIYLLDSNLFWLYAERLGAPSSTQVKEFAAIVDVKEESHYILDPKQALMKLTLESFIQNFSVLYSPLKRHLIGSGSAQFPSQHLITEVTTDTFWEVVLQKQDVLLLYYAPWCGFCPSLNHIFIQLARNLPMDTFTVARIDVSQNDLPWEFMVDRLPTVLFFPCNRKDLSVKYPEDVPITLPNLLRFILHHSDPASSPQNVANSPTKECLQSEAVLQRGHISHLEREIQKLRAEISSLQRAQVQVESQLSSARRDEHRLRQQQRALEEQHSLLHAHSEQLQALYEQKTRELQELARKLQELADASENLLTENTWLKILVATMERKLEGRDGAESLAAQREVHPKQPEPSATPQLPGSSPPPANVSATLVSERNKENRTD

[4] = biological target: T1, Protein cereblon/3-hydroxy-3-methylglutaryl-coenzyme A reductase (Cricetulus griseus); assay: Protac activity at CRBN/HMGCR in Insig-1/Insig-2 deficient Chinese hamster SRD15 cells assessed as HMGCR level at 1 uM after 16 hrs in presence of 1 uM pomalidomide by immunoblotting analysis (reference value: 1)
[5] = biological target: T3, Sterol regulatory element-binding protein 2 (Mus musculus) (UniProt Q3U1N2); assay: Activation of SREBP2 pathway in mouse primary hepatocytes assessed as increase in LDLR mRNA expression at 0.3 to 1 uM afer 16 hrs by quantitative real-time PCR analysis; format: cell-based
T3 sequence (whole entry): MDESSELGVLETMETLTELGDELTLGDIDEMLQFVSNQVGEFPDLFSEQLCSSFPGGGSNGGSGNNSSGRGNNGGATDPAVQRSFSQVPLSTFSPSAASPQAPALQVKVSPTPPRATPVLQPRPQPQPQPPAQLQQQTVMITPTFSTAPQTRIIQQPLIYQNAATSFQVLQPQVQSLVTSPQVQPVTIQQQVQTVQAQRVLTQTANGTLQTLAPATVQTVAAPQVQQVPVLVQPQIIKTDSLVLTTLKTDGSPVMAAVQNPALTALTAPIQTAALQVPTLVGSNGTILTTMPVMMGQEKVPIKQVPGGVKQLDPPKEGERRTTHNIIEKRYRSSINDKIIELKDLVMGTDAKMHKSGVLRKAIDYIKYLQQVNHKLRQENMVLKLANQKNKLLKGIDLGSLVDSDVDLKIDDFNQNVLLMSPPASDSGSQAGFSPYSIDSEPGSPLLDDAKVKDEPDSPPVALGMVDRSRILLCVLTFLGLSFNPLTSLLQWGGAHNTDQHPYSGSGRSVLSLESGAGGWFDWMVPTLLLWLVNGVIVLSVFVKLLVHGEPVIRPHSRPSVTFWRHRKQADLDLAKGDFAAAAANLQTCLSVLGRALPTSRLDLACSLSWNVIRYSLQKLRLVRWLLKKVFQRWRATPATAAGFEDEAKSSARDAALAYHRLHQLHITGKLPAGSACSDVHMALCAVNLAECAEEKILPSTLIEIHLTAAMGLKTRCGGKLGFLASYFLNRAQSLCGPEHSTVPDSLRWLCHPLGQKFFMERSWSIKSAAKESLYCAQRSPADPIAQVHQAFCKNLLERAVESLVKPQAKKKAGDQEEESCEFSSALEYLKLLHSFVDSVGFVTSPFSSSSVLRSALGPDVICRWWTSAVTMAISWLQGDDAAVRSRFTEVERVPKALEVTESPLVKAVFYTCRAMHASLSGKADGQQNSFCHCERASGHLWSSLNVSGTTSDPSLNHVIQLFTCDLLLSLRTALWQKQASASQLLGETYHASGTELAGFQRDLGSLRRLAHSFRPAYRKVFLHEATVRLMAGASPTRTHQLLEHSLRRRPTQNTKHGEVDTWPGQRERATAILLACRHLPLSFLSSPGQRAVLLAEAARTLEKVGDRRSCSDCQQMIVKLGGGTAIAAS

[6] = biological target: T1, Protein cereblon/3-hydroxy-3-methylglutaryl-coenzyme A reductase (Cricetulus griseus); assay: Protac activity at CRBN/HMGCR in Insig-1/Insig-2 deficient Chinese hamster SRD15 cells assessed as induction of HMGCR degradation at 1 uM preincubated for 16 hrs followed by addition of proteasome inhibitor MG132 and further incubated for 3 hrs by Western blot analysis
In short: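 SRD15 cells treated with 1 μM degrader for 16 h, then for 3 h with 10 μM MG132 or with MLN-4924 at the indicated concentrations. HMGCR by immunoblot.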

[7] = biological target: T1, Protein cereblon/3-hydroxy-3-methylglutaryl-coenzyme A reductase (Cricetulus griseus); assay: Protac activity at CRBN/HMGCR in Insig-1/Insig-2 deficient Chinese hamster SRD15 cells assessed as HMGCR level at 0.3 uM after 16 hrs by immunoblotting analysis (reference value: 1)
In short: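 Dose-response in SRD15 cells in Medium A with 5% FBS, 16 h treatment, DMSO final 0.1% or lower. RIPA lysates immunoblotted for HMGCR. HMGCR densitometry normalized to actin, with the DMSO group set to 1. Three repeats. DC50 is taken from a dose-response fit of the semi-quantitative blots, mean of 3 independent experiments.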
Target sequence in this assay (G3H338 1-445 partner): as the sequence (G3H338 1-445 partner) above
Target sequence in this assay (P00347 whole entry): as the sequence (P00347 whole entry) above

For `CC(C)c1c(C(=O)Nc2ccccc2)c(-c2cccc(OCCCc3cn(CCOCCOCCOCCOCCNc4cccc5c4C(=O)N(C4CCC(=O)NC4=O)C5=O)nn3)c2)c(-c2ccc(F)cc2)n1CC[C@@H](O)C[C@@H](O)CC(=O)O` (some centres not stated), the fold change (FC) [1] was 1, the Activity [2] was “Active” and the fold change (FC) [3] was 7. For the same compound, the fold change (FC) [4] was 1, the Activity [5] was “Active” and the Activity [6] was “inactive”. For the same compound, the fold change (FC) [7] was 0.4.
